Measurements: ChEMBL document CHEMBL1153560, “In vitro activities of doripenem and six comparator drugs against 423 aerobic and anaerobic bacterial isolates from infected diabetic foot wounds” (2008)
In brackets after ≈: the same amount, converted by molar mass.

Assays:
Assay type in all cases: functional
Bacteroides ovatus [1] = test: Antibacterial activity against Bacteroides ovatus isolated from patient with diabetic foot infection after 44 to 48 hrs by agar dilution method
How it was run: (§1)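 CLSI M11-A7 agar dilution: serial twofold drug dilutions made on the test day and added to molten agar. Spots of 10^5 CFU were applied by replicator, with drug-free control plates inoculated before and after each set. Incubation was 44 to 48 h at 37°C in an anaerobic chamber. MIC was the lowest concentration giving no growth or a marked change in growth versus controls.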

Anaerococcus tetradius [2] = test: Antibacterial activity against Anaerococcus tetradius isolated from patient with diabetic foot infection assessed as percent resistant isolates after 44 to 48 hrs by agar dilution method
How it was run: (§2)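 Agar dilution per CLSI M11-A7. Twofold drug dilutions made on the test day and added to molten agar. Replicator-applied inoculum of 10^5 CFU/spot. Drug-free control plates inoculated before and after each drug set. Incubation at 37°C for 44 to 48 h, anaerobic chamber. MIC taken as the lowest concentration giving no growth or a marked change in growth versus controls.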

Bacteroides fragilis [3] = test: Antibacterial activity against Bacteroides fragilis isolated from patient with diabetic foot infection assessed as percent resistant isolates after 44 to 48 hrs by agar dilution method; how it was run: as §2
Porphyromonas somerae [4] = test: Antibacterial activity against Porphyromonas somerae isolated from patient with diabetic foot infection assessed as percent resistant isolates after 44 to 48 hrs by agar dilution method; how it was run: as §2
Anaerococcus prevotii [5] = test: Antibacterial activity against Anaerococcus prevotii isolated from patient with diabetic foot infection assessed as percent resistant isolates after 44 to 48 hrs by agar dilution method; how it was run: as §2
Anaerococcus prevotii [6] = test: Antibacterial activity against Anaerococcus prevotii isolated from patient with diabetic foot infection after 44 to 48 hrs by agar dilution method; how it was run: as §1
[7] = system: Bacteroides thetaiotaomicron; test: Antibacterial activity against Bacteroides thetaiotaomicron isolated from patient with diabetic foot infection after 44 to 48 hrs by agar dilution method; how it was run: as §1
[8] = system: Enterocloster clostridioformis; test: Antibacterial activity against Clostridium clostridioforme isolated from patient with diabetic foot infection after 44 to 48 hrs by agar dilution method; how it was run: as §1
[Clostridium] innocuum [9] = Antibacterial activity against Clostridium innocuum isolated from patient with diabetic foot infection after 44 to 48 hrs by agar dilution method; how it was run: as §1
Finegoldia magna [10] = test: Antibacterial activity against Finegoldia magna isolated from patient with diabetic foot infection after 44 to 48 hrs by agar dilution method; how it was run: as §1
[11] = system: Clostridium malenominatum; test: Antibacterial activity against Clostridium malenominatum isolated from patient with diabetic foot infection after 44 to 48 hrs by agar dilution method; how it was run: as §1
Bacteroides uniformis [12] = test: Antibacterial activity against Bacteroides uniformis isolated from patient with diabetic foot infection after 44 to 48 hrs by agar dilution method; how it was run: as §1
[13] = system: Peptostreptococcus anaerobius; test: Antibacterial activity against Peptostreptococcus anaerobius isolated from patient with diabetic foot infection after 44 to 48 hrs by agar dilution method; how it was run: as §1
[14] = system: Parabacteroides distasonis; test: Antibacterial activity against Parabacteroides distasonis isolated from patient with diabetic foot infection after 44 to 48 hrs by agar dilution method; how it was run: as §1
Cutibacterium acnes = test: Antibacterial activity against Propionibacterium acnes isolated from patient with diabetic foot infection after 44 to 48 hrs by agar dilution method; how it was run: as §1
[15] = system: Peptostreptococcus anaerobius; test: Antibacterial activity against Peptostreptococcus anaerobius isolated from patient with diabetic foot infection assessed as percent resistant isolates after 44 to 48 hrs by agar dilution method; how it was run: as §2
[16] = system: Peptoniphilus asaccharolyticus; test: Antibacterial activity against Peptoniphilus asaccharolyticus isolated from patient with diabetic foot infection assessed as percent resistant isolates after 44 to 48 hrs by agar dilution method; how it was run: as §2
[Clostridium] innocuum [17] = Antibacterial activity against Clostridium innocuum isolated from patient with diabetic foot infection assessed as percent resistant isolates after 44 to 48 hrs by agar dilution method; how it was run: as §2
Phocaeicola vulgatus [18] = test: Antibacterial activity against Bacteroides vulgatus isolated from patient with diabetic foot infection after 44 to 48 hrs by agar dilution method; how it was run: as §1
Clostridium cadaveris = test: Antibacterial activity against Clostridium cadaveris isolated from patient with diabetic foot infection after 44 to 48 hrs by agar dilution method; how it was run: as §1
[19] = system: Bacteroides thetaiotaomicron; test: Antibacterial activity against Bacteroides thetaiotaomicron isolated from patient with diabetic foot infection assessed as percent resistant isolates after 44 to 48 hrs by agar dilution method; how it was run: as §2
[20] = system: Enterocloster clostridioformis; test: Antibacterial activity against Clostridium clostridioforme isolated from patient with diabetic foot infection assessed as percent resistant isolates after 44 to 48 hrs by agar dilution method; how it was run: as §2
Finegoldia magna [21] = test: Antibacterial activity against Finegoldia magna isolated from patient with diabetic foot infection assessed as percent resistant isolates after 44 to 48 hrs by agar dilution method; how it was run: as §2
Prevotella bivia = test: Antibacterial activity against Prevotella bivia isolated from patient with diabetic foot infection assessed as percent resistant isolates after 44 to 48 hrs by agar dilution method; how it was run: as §2
Bacteroides ovatus [22] = test: Antibacterial activity against Bacteroides ovatus isolated from patient with diabetic foot infection assessed as percent resistant isolates after 44 to 48 hrs by agar dilution method; how it was run: as §2
Bacteroides fragilis [23] = test: Antibacterial activity against Bacteroides fragilis isolated from patient with diabetic foot infection after 44 to 48 hrs by agar dilution method; how it was run: as §1
Phocaeicola vulgatus [24] = test: Antibacterial activity against Bacteroides vulgatus isolated from patient with diabetic foot infection assessed as percent resistant isolates after 44 to 48 hrs by agar dilution method; how it was run: as §2
[25] = system: Clostridium malenominatum; test: Antibacterial activity against Clostridium malenominatum isolated from patient with diabetic foot infection assessed as percent resistant isolates after 44 to 48 hrs by agar dilution method; how it was run: as §2
Parvimonas micra [26] = test: Antibacterial activity against Peptostreptococcus micros isolated from patient with diabetic foot infection after 44 to 48 hrs by agar dilution method; how it was run: as §1
Parvimonas micra [27] = test: Antibacterial activity against Peptostreptococcus micros isolated from patient with diabetic foot infection assessed as percent resistant isolates after 44 to 48 hrs by agar dilution method; how it was run: as §2
Anaerococcus tetradius [28] = test: Antibacterial activity against Anaerococcus tetradius isolated from patient with diabetic foot infection after 44 to 48 hrs by agar dilution method; how it was run: as §1
Bacteroides uniformis [29] = test: Antibacterial activity against Bacteroides uniformis isolated from patient with diabetic foot infection assessed as percent resistant isolates after 44 to 48 hrs by agar dilution method; how it was run: as §2
[30] = system: Porphyromonas asaccharolytica; test: Antibacterial activity against Porphyromonas asaccharolyticus isolated from patient with diabetic foot infection after 44 to 48 hrs by agar dilution method; how it was run: as §1
[31] = system: Porphyromonas asaccharolytica; test: Antibacterial activity against Porphyromonas asaccharolyticus isolated from patient with diabetic foot infection assessed as percent resistant isolates after 44 to 48 hrs by agar dilution method; how it was run: as §2
Clostridium perfringens = test: Antibacterial activity against Clostridium perfringens isolated from patient with diabetic foot infection after 44 to 48 hrs by agar dilution method; how it was run: as §2
Parabacteroides merdae = test: Antibacterial activity against Parabacteroides merdae isolated from patient with diabetic foot infection after 44 to 48 hrs by agar dilution method; how it was run: as §1
Porphyromonas somerae [32] = test: Antibacterial activity against Porphyromonas somerae isolated from patient with diabetic foot infection after 44 to 48 hrs by agar dilution method; how it was run: as §1

C[C@@H](O)[C@H]1C(=O)N2C(C(=O)O)=C(S[C@@H]3CN[C@H](CNS(N)(=O)=O)C3)[C@H](C)[C@H]12 [DORIPENEM]
MIC50 (Bacteroides ovatus [1]): 0.25 µg/mL (≈ 0.595 µM) | MIC90 (Bacteroides ovatus [1]): 1 µg/mL (≈ 2.38 µM) | Activity (Anaerococcus tetradius [2]): 0% | Activity (Bacteroides fragilis [3]): 0% | Activity (Porphyromonas somerae [4]): 0% | Activity (Anaerococcus prevotii [5]): 0% | MIC50 (Anaerococcus prevotii [6]): ≤ 0.015 µg/mL | MIC90 (Anaerococcus prevotii [6]): 0.06 µg/mL (≈ 0.143 µM) | MIC50 [7]: 0.25 µg/mL (≈ 0.595 µM) | MIC90 [7]: 1 µg/mL (≈ 2.38 µM) | MIC50 [8]: 0.06 µg/mL (≈ 0.143 µM) | MIC90 [8]: 1 µg/mL (≈ 2.38 µM) | MIC50 ([Clostridium] innocuum [9]): 0.06 µg/mL (≈ 0.143 µM) | MIC90 ([Clostridium] innocuum [9]): 1 µg/mL (≈ 2.38 µM) | MIC50 (Finegoldia magna [10]): 0.06 µg/mL (≈ 0.143 µM) | MIC90 (Finegoldia magna [10]): 0.125 µg/mL (≈ 0.297 µM) | MIC50 [11]: 0.06 µg/mL (≈ 0.143 µM) | MIC90 [11]: 1 µg/mL (≈ 2.38 µM) | MIC50 (Bacteroides uniformis [12]): 0.25 µg/mL (≈ 0.595 µM) | MIC90 (Bacteroides uniformis [12]): 1 µg/mL (≈ 2.38 µM) | MIC50 [13]: 0.06 µg/mL (≈ 0.143 µM) | MIC90 [13]: 0.25 µg/mL (≈ 0.595 µM) | MIC50 [14]: 0.25 µg/mL (≈ 0.595 µM) | MIC90 [14]: 1 µg/mL (≈ 2.38 µM) | MIC50 (Cutibacterium acnes): 0.06 µg/mL (≈ 0.143 µM) | MIC90 (Cutibacterium acnes): 0.125 µg/mL (≈ 0.297 µM) | Activity [15]: 0% | Activity [16]: 0% | Activity ([Clostridium] innocuum [17]): 0% | MIC50 (Phocaeicola vulgatus [18]): 0.25 µg/mL (≈ 0.595 µM) | MIC90 (Phocaeicola vulgatus [18]): 1 µg/mL (≈ 2.38 µM) | MIC50 (Clostridium cadaveris): 0.06 µg/mL (≈ 0.143 µM) | MIC90 (Clostridium cadaveris): 1 µg/mL (≈ 2.38 µM) | Activity [19]: 0% | Activity [20]: 0% | Activity (Finegoldia magna [21]): 0% | Activity (Prevotella bivia): 0% | Activity (Bacteroides ovatus [22]): 0% | MIC50 (Bacteroides fragilis [23]): 0.25 µg/mL (≈ 0.595 µM) | MIC90 (Bacteroides fragilis [23]): 0.25 µg/mL (≈ 0.595 µM) | Activity (Phocaeicola vulgatus [24]): 0% | Activity [25]: 0% | MIC50 (Parvimonas micra [26]): 0.06 µg/mL (≈ 0.143 µM) | MIC90 (Parvimonas micra [26]): 0.25 µg/mL (≈ 0.595 µM) | Activity (Parvimonas micra [27]): 0% | MIC50 (Anaerococcus tetradius [28]): ≤ 0.015 µg/mL | MIC90 (Anaerococcus tetradius [28]): 0.06 µg/mL (≈ 0.143 µM) | Activity (Bacteroides uniformis [29]): 0% | MIC50 [30]: ≤ 0.015 µg/mL | MIC90 [30]: 0.03 µg/mL (≈ 0.0713 µM) | Activity [31]: 0% | MIC50 (Clostridium perfringens): ≤ 0.015 µg/mL | MIC90 (Clostridium perfringens): 0.03 µg/mL (≈ 0.0713 µM) | MIC50 (Parabacteroides merdae): 0.25 µg/mL (≈ 0.595 µM) | MIC90 (Parabacteroides merdae): 1 µg/mL (≈ 2.38 µM) | MIC50 (Porphyromonas somerae [32]): ≤ 0.015 µg/mL | MIC90 (Porphyromonas somerae [32]): 0.03 µg/mL (≈ 0.0713 µM)
